# Measured values published in paper PMC3561764 (Nature, 2007).
# No end group written: not given here.
# B1: Mig6^segment 1–2 (Y358A) (peptide, UniProt Q9UJM3 336-412, looked up, variant M346L Y358A)
# chain: KSLPSYLNGVLPPTQSFAPDPKAVSSKALQRQNSEGSASKVPCILPIIENGKKVSSTHYYLLPERPPYLDKYEKFFR
# B2: Mitogen-induced gene 6 (protein, UniProt Q9UJM3 1-462, looked up)
# chain: MSIAGVAAQEIRVPLKTGFLHNGRAMGNMRKTYWSSRSEFKNNFLNIDPITMAYSLNSSAQERLIPLGHASKSAPMNGHCFAENGPSQKSSLPPLLIPPSENLGPHEEDQVVCGFKKLTVNGVCASTPPLTPIKNSPSLFPCAPLCERGSRPLPPLPISEALSLDDTDCEVEFLTSSDTDFLLEDSTLSDFKYDVPGRRSFRGCGQINYAYFDTPAVSAADLSYVSDQNGGVPDPNPPPPQTHRRLRRSHSGPAGSFNKPAIRISNCCIHRASPNSDEDKPEVPPRVPIPPRPVKPDYRRWSAEVTSSTYSDEDRPPKVPPREPLSPSNSRTPSPKSLPSYLNGVMPPTQSFAPDPKYVSSKALQRQNSEGSASKVPCILPIIENGKKVSSTHYYLLPERPPYLDKYEKFFREAEETNGGAQIQPLPADCGISSATEKPDSKTKMDLGGHVKRKHLSYVVSP
# modifications: full-length C-terminal Myc tag
# B3: 30-residue fluorescein-labeled Mig6 peptide (residues 334–363) M346L (peptide, UniProt Q9UJM3 334-363, looked up)
# peptide: SPKSLPSYLNGVLPPTQSFAPDPKYVSSKA
# modifications: also: fluorescein label, position not given here
# Legend:
# [1] = tested on: EGFR kinase domain K799E mutant; test: interaction with K799E mutant kinase domain; format: binding; details: Supplemental Figure 5
# EGFR kinase domain = test: crystal structures of EGFR kinase domain/Mig6 peptide complexes; format: binding; details: 25-residue epitope, residues 337–361
# [2] = tested on: EGFR kinase domain attached to lipid vesicles; test: vesicle-based kinase assay; format: biochemical; details: wild type kinase 3.5 μM, substrate peptide 1 mM, Fig. 2c
# Summary of the method: (§1)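 Wild-type EGFR kinase domain assayed either free in solution at 14 μM, or tethered to lipid vesicles at 3.5 μM. Vesicle tethering raises the local kinase concentration and promotes asymmetric dimer formation. Substrate peptide was held at 1 mM in all runs. Activity is reported as initial velocity normalised by kinase concentration.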
# [3] = target: wild type EGFR kinase domain (Homo sapiens, UniProt P00533); test: kinase assay in solution, wild type; format: biochemical; details: kinase 14 μM, substrate peptide 1 mM, Fig. 3b
# Summary of the method: as §1
# EGFR [4] = details: mouse skin; ref [8]; cited from earlier work
# EGFR [5] = details: ref [3],[5],[12]; cited from earlier work
# [6] = target: EGFR kinase domain, wild type (UniProt P00533 696-1022); test: fluorescence polarisation
molecule,measurement,setting,value
Mig6^segment 1: 25-residue epitope of Mig6 sufficient for binding to the EGFR kinase domain (residues 337–361),effect of K799E kinase mutation on interaction with Mig6^segment 1,[1],does not affect the conformation of the kinase domain or its interaction
same,binding to the EGFR kinase domain (crystal structures),EGFR kinase domain,sufficient for binding to the EGFR kinase domain
"25-residue peptide: 25-residue peptide (residues 340–364), which lacks 3 residues in the N-terminal portion of Mig6^segment 1","inhibition of the kinase domain attached to lipid vesicles, in words",[2],much less potent
B1,"inhibition of basal activity of wild type kinase domain in solution, in words",[3],does not show any inhibition
B2,inhibition of EGFR-mediated signals,EGFR [4],inhibits EGFR-mediated signals in mouse skin
same,binding to activated EGFR compared with unliganded receptor,EGFR [5],bind more tightly to activated EGFR than to the unliganded receptor
B3,binding result,[6],binds
